# Test results taken from ChEMBL document CHEMBL4004786, “Nanomolar Antimalarial Agents against Chloroquine-Resistant Plasmodium falciparum from Medicinal Plants and Their Structure-Activity Relationships” (J Nat Prod, 2017).
# Legend:
# WI-38 = assay: Cytotoxicity against human WI38 cells after 24 hrs by resazurin assay; details: WI-38, 24 h
# [1] = Selectivity index, ratio of IC50 for human WI38 cells to IC50 for chloroquine-resistant Plasmodium falciparum Dd2; type: toxicity; details: read-out: Ratio IC50
# Plasmodium falciparum = assay: Antimalarial activity against chloroquine-resistant Plasmodium falciparum Dd2 assessed as parasite growth inhibition after 72 hrs by SYBR Green 1 assay; type: functional; details: Dd2, 72 h
# How it was run: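 Viability was read by SYBR Green I DNA quantitation and normalized to DMSO-treated untreated controls. IC50 came from nonlinear regression, averaging at least three independent experiments run in triplicate, with standard deviations.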
SMILES,IC50 (WI-38) [nM],selectivity ratio [1],IC50 (Plasmodium falciparum) [nM]
COC(=O)/C(C)=C1\C(=O)[C@H](O)[C@]2(C)C3=C(C[C@@H]4[C@]5(OC(=O)C(CO)=C5C[C@H]5[C@](O)(COC(C)=O)[C@H]6C[C@H]6[C@]45C)[C@H]31)[C@H]1C[C@H]12,10000,100,100
COC(=O)CCC(=O)OC/C(C)=C/C(=O)OC[C@]1(O)[C@H]2C[C@H]2[C@]2(C)[C@@H]3C[C@@]4(OO)C5=C(/C(=C(\C)C(=O)OC)C(=O)[C@H](O)[C@@]5(C)[C@@H]5C[C@@H]54)[C@@]34OC(=O)C(CO)=C4C[C@@H]12,530,18,30
COC(=O)CCC(=O)OC/C(C)=C/C(=O)OC[C@]1(O)[C@H]2C[C@H]2[C@]2(C)[C@@H]3CC4=C5[C@H](/C(=C(\C)C(=O)OC)C(=O)[C@H](O)[C@@]5(C)[C@@H]5C[C@H]45)[C@@]34OC(=O)C(CO)=C4C[C@@H]12,3090,163,19
COC(=O)CCC(=O)OCC1=C2C[C@H]3[C@](O)(COC(=O)/C=C(\C)CO)[C@H]4C[C@H]4[C@]3(C)[C@@H]3CC4=C5[C@H](/C(=C(\C)C(=O)OC)C(=O)[C@H](O)[C@@]5(C)[C@@H]5C[C@H]45)[C@]23OC1=O,5390,4900,1.1
COC(=O)/C(C)=C1/C(=O)[C@H](O)[C@]2(C)C3=C(C[C@@H]4[C@]5(OC(=O)C6=C5C[C@H]5[C@](O)(COC(=O)/C=C(\C)COC(=O)CCC(=O)OC6)[C@H]6C[C@H]6[C@]45C)[C@H]31)[C@H]1C[C@H]12,1240,27,46
C/C=C(\C)C(=O)OC[C@]1(O)[C@H]2CC3=C(CO)C(=O)O[C@@]34[C@@H]3C5=C(C[C@H]4[C@@]2(C)[C@@H]2C[C@@H]21)[C@H]1C[C@H]1[C@]5(C)[C@@H](O)C(=O)/C3=C(\C)C(=O)OC,770,37,21
COC(=O)/C(C)=C1\C(=O)[C@H](O)[C@]2(C)C3=C(C[C@@H]4[C@]5(OC(=O)C6=C5C[C@H]5[C@](O)(COC(=O)/C(C)=C/COC(=O)[C@@H](O)CC(=O)OC6)[C@H]6C[C@H]6[C@]45C)[C@H]31)[C@H]1C[C@H]12,1740,134,13
COC(=O)/C(C)=C1\C(=O)[C@H](O)[C@]2(C)C3=C(C[C@@H]4[C@]5(OC(=O)C(C)=C5C[C@H]5[C@](O)(COC(=O)/C=C(\C)CO)[C@H]6C[C@H]6[C@]45C)[C@H]31)[C@H]1C[C@H]12,4450,46,96
COC(=O)/C(C)=C1\C(=O)[C@H](O)[C@]2(C)C3=C(C[C@@H]4[C@]5(OC(=O)C(COC(=O)C[C@H](O)C(=O)OC)=C5C[C@H]5[C@](O)(COC(=O)/C(C)=C/CO)[C@H]6C[C@H]6[C@]45C)[C@H]31)[C@H]1C[C@H]12,4040,561,7.2
COC(=O)/C(C)=C1\C(=O)[C@H](O)[C@]2(C)C3=C(C[C@@H]4[C@]5(OC(=O)C6=C5C[C@H]5[C@](O)(COC(=O)/C=C(\C)COC(=O)CCC(=O)OC6)[C@H]6C[C@H]6[C@]45C)[C@H]31)[C@H]1C[C@H]12 [SHIZUKAOL F],230,21,11
